# Compounds with a hit are over-represented: about 2.1% of the library has one in this group of screens.
# dFosB activator: enhances mouse delta FosB homodimer DNA binding; P13346; purified delta FosB, TAMRA-CDK5 oligo fluorescence polarization; percent of positive-control signal above neutral wells; activation, % at 25 µM; hit rate 0.99% among 340,000;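 active = mean activation above about 17%, with every replicate also reaching it, limit read from the data, passing the limit was not always enough; inconclusive = only one of the two conditions met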
# Target sequence (P13346 whole entry, looked up): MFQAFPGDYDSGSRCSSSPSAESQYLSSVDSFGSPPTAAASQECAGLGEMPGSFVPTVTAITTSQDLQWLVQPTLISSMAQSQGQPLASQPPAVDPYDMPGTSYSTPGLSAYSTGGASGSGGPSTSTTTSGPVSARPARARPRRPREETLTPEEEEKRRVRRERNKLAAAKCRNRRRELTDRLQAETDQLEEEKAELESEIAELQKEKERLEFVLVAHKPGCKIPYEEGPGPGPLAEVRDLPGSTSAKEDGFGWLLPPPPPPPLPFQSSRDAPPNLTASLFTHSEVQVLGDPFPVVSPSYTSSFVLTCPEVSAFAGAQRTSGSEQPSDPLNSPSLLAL
# CDK5 inh: blocks human CDK5/p35 kinase activity. Recombinant CDK5/p35, ADP-Glo luminescence, 60 min. hit rate 0.01% among 330,000. inhibition, % at 10 µM. AID 488839. Q00535+Q15078;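 active = highest replicate inhibition of at least 50% and at least 75% of replicates reaching 50%; inconclusive = only one of the two criteria met; inactive = both criteria failed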;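 also: plate controls were DMSO neutral control for no effect and GW8510 at 10 µM for full effect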
# PKA-R1A act: activators of PKA-R1A complex | PKA-R1A dissociation, Cy5-IP20 fluorescence polarization; scaled: DMSO 0%, 113 µM cGMP 100% | activation, % at 11.4 µM | hit rate 0.083% among 340,000;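 active = percent activation above the mean of all tested compounds plus 3 SD, cut at about 19% in these data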;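 also: higher means more PKAc released from R1A so a rise in polarization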
# PKA-R2B activ: activates the human PKA-R2B holoenzyme complex | P22694+P31323 | PKA-R2B holoenzyme dissociation, Cy5-IP20 fluorescence polarization; R2B truncated from residue 108, S112A mutant; 0% DMSO only, 100% 113 µM cGMP | hit rate 0.079% among 340,000 | AID 504700 | activation, % at 11.4 µM;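 active = activation above a cutoff set at the mean over all compounds plus 3 SD, cut at about 18% in these data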;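 also: higher means more holoenzyme dissociation and a rise in polarization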
# SR-BI HDL uptake: inhibitors of mouse SR-BI mediated HDL lipid uptake | Q61009 | ldlA[mSR-BI] CHO cells, DiI-HDL uptake fluorescence, 3 h | inhibition, % at 12.5 µM | hit rate 0.96% among 320,000;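 active = mean replicate inhibition of at least 70% and a set share of replicates each scoring 70 or more; inconclusive = meets just one of the two criteria; inactive = fails both criteria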;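 also: 0% = median of neutral control wells and 100% = median of positive control wells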
# SR-BI uptake up: enhances SR-BI lipid uptake from DiI-HDL | AID 504775 | CHO ldlA[mSR-BI] cells, DiI-HDL uptake fluorescence, 3 h; 100 = double the neutral-control signal | hit rate 0.096% among 320,000 | activation, % at 12.5 µM;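 active = mean replicate activation of at least 60% and every replicate at or above 60%; inconclusive = mean or all-replicate condition met, but not both; inactive = mean below 60% and not all replicates reaching 60%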;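 also: 0% = median plate neutral-control signal and 100% = twice that signal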
#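 Test system: SR-BI-overexpressing, LDLR-lacking CHO cells. Measured by: DiI fluorescence, bottom read. Medium: Ham's F12 with 0.5% BSA, HEPES 25 mM, pH 7.4. Timing: 3 h uptake period with compound, 37 °C.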
# An asterisk follows results filed as active; ? = inconclusive; / = no result shown; + = active, no number.
SMILES,dFosB activator,CDK5 inh,PKA-R1A act,PKA-R2B activ,SR-BI HDL uptake,SR-BI uptake up
Cc1cc(C)c(N=Cc2c(O)[nH]c(=O)[nH]c2=O)c(C)c1,0,-1,-3,-4,-12,12
CN1CCC(N(C)c2nc(-c3ccc([N+](=O)[O-])cc3)nc3ccccc23)CC1,30*,2,6,2,39,-39
COc1cc(C(=O)Nc2ccc(Br)cc2C(=O)c2ccccc2)cc(OC)c1OC,-12,1,-6,-2,81*,-81
O=C(c1cc2cc(Br)ccc2[nH]1)N1CCC2(CC1)OCCO2,-8,-2,-3,-1,-424,424*
COc1ccc(-n2c(/C=C3\C(=O)Nc4ccccc43)nc3ccccc3c2=O)cc1,-10,1,0,3,45,-45
COc1ccc(CN2C(=O)NC(=O)/C(=C/c3ccc(OC)c(OC)c3OC)C2=O)cc1,-1,0,-4,-6,-380,380*
COc1ccc(C(SCC(NC(=O)OCc2ccccc2)C(=O)O)c2ccc(OC)cc2)cc1 (configuration not stated),/,/,7,13,/,/
c1cc(OCCN2CC2)ccn1,-4,3,6,-1,11,-11
O=C(CNC(=O)c1ccc(Br)cc1)Nc1ccc(Br)cc1C(=O)c1ccccc1,-17,-1,-2,-16,-9,9
O=C1Nc2ccccc2/C1=C/c1nc2ccccc2c(=O)n1-c1ccc(O)cc1,-19,-2,-7,-1,46,-46
O=S1(=O)N(CCN2CC=C(c3c[nH]c4cc(F)ccc34)CC2)c2cccc3c2N1CCC3,?,-1,-6,1,79*,-79
COc1ccc(CCn2c(O)c(C=Nc3ccc(NC(C)=O)cc3)c(=O)[nH]c2=O)cc1OC,23*,0,/,/,-16,16
COc1ccc2c(c1)/C(=C/c1cnc[nH]1)C(=O)N2,0,+,4,16,-12,12
CC1CN1P(=O)(Oc1ccccc1)N1CC1C (configuration not stated),-6,1,-1,-5,0,0
NC(Cc1ccc(O)cc1)C(=O)NN=Cc1ccc(N(CCCl)CCCl)cc1 (configuration not stated),32*,1,-7,-7,25,-25
O=C(N/N=C/c1c(O)n(C2CCCCC2)c(=S)[nH]c1=O)c1ccccc1,-1,-10,-6,-3,15,-15
CC(C)c1ccc(-n2c(O)c(/C=N/NC(=O)c3ccccc3O)c(=O)[nH]c2=S)cc1,-1,2,-8,1,107*,-107
C[n+]1c(-c2ccccc2)c2cc(N)ccc2c2ccc(N)cc21,-221,5,-5,5,5,-5
O=C(N/N=C/c1c(O)n(Cc2ccco2)c(=O)[nH]c1=O)c1ccccc1O,-4,-4,-14,6,80*,-80
O=C(N/N=C/c1c(O)n(C2CCCCC2)c(=S)[nH]c1=O)c1ccccc1O,8,-1,-18,-1,130*,-130
c1ccc2c(c1)CN(Cc1ccc3c(c1)OCO3)Cc1cnnn1-2,/,/,-6,-13,/,/
CC(=O)O[C@H]1CC[C@@]2(C)C(=CC(=O)C3C2CC[C@@]2(C)C3C[C@H](OC(C)=O)[C@@H]2OC(C)=O)C1 (some centres not stated),3,0,-10,1,-66,66*
O=c1c(C=NCCN2CCNCC2)c(O)n(C2CCCCC2)c(=O)n1C1CCCCC1,41*,1,1,-6,-53,53
CC[N+](C)(CC)CCCCOc1ccc2c(c1)C(=O)c1cc(OCCCC[N+](C)(CC)CC)ccc1-2,49*,-3,-13,-11,4,-4
CN1CCN(c2ccc(N)cc2)CC1,?,1,7,1,1,-1
SMILES,dFosB activator,CDK5 inh,PKA-R1A act,PKA-R2B activ,SR-BI HDL uptake,SR-BI uptake up
CN(C)CCN=Cc1c(O)n(Cc2ccc3c(c2)OCO3)c(=S)[nH]c1=O,-5,0,-13,-5,-5,5
CCN(CC)P(=O)(NC(=O)C(Cl)(Cl)Cl)N(CC)CC.[Cl-].[Cl-].[Cl-].[Nd+3],41*,0,3,2,-29,29
COc1cc(C(=O)NN=Cc2ccc(N(CCCl)CCCl)cc2)cc(OC)c1OC,-10,-1,5,-9,76*,-76
COC(=O)C1=C(c2cccc(OCc3ccccc3)c2)C[C@@H]2CC[C@H]1N2C(=O)NCc1ccc2[nH]ccc2c1,-8,-1,-14,-8,42,-42
COC(=O)C1=C(c2ccccc2OCc2ccccc2)C[C@@H]2CC[C@H]1N2C(=O)NCc1cccc(C(F)(F)F)c1,-6,-2,1,-3,12,-12
CCCCC(=O)N/N=C/c1c(O)n(Cc2ccco2)c(=O)[nH]c1=O,8,-2,1,0,-31,31
O=C1NC(=O)C(=Cc2ccc(-c3ccccc3[N+](=O)[O-])o2)C(=O)N1,-9,1,2,-8,77*,-77
O=C(NCC1=C(c2ccc3ccccc3c2)C[C@@H]2CC[C@H]1N2Cc1ccco1)c1ccc([N+](=O)[O-])cc1,/,/,-18,2,/,/
O=C1Nc2ccccc2/C1=C/c1cnc[nH]1,7,102*,6,-2,-17,17
CN1CCN(c2ccc(N)c(N3CCN(C)CC3)c2)CC1,56*,3,2,-7,-10,10
CC(C)N1CC=C(c2c[nH]c3ccccc23)CC1,-5,0,1,0,-32,32
C[C@]12CCC3C(CC[C@H]4C[C@@H](O)CC[C@]34C)C1C/C(=N/O)[C@@H]2O (some centres not stated),-10,0,-3,1,7,-7
CN(C)S(=O)(=O)c1cccc(C(=O)N2CCC(C(=O)O)(c3ccccc3)CC2)c1,-4,0,9,1,/,/
CCN(CC)C(=O)c1ccc(NC(=O)c2ccc(-c3nn(C)c(=O)c4ccccc34)cc2)cc1,-16,-5,-15,-5,81*,-81
O=C1NC(=O)C(=Cc2ccc(-c3cc(Cl)ccc3[N+](=O)[O-])o2)C(=O)N1,-5,1,2,-3,13,-13
COC(=O)C1=C(c2ccccc2OCc2ccccc2)C[C@@H]2CC[C@H]1N2C(=O)NC1CCN(Cc2ccccc2)CC1,-5,1,-5,-1,-15,15
O=c1[nH]c(=S)n(Cc2ccc(F)cc2)c(O)c1C=NCc1ccc2c(c1)OCO2,40*,0,-3,10,-5,5
Nc1ccc2ccc3cccc[n+]3c2c1,32*,0,-8,4,-19,19
CC1(C)CC(=O)CC(C)(C)N1O,/,/,-6,-6,/,/
